ChEMBL document CHEMBL4808168, “The Discovery of Two Novel Classes of 5,5-Bicyclic Nucleoside-Derived PRMT5 Inhibitors for the Treatment of Cancer” (J Med Chem, 2021)
pEC50: −log10 of the molar value. Converted amounts (≈) assume the structure as drawn.

Key:
CYP3A4 = CYP3A4 (Homo sapiens, UniProt P08684); assay: Ratio of IC50 for time dependent inhibition of CYP3A4 (unknown origin) in absence of NADPH to IC50 for time dependent inhibition of CYP3A4 (unknown origin) in presence of NADPH; conditions: read-out: Ratio IC50
Z-138 [1] = assay: Antitumor activity against human Z138 cells implanted in CB17.SCID mouse assessed as tumor growth inhibition at 60 mg/kg, po bid measured at 13 days relative to control; assay type: functional; conditions: Z-138, po, 312 h, time 13 day, read-out: TGI
[2] = MRT in rat; assay type: ADME; conditions: in vivo
[3] = Oral bioavailability in rat; assay type: ADME, organism-based; conditions: in vivo
Z-138 [4] = assay: Antitumor activity against human Z138 cells implanted in CB17.SCID mouse assessed as […] at 5 mg/kg, po bid measured at 13 days relative to control; assay type: functional; conditions: Z-138, po, 312 h, time 13 day, read-out: TGI
How it was run: (§1)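 Female CB17.SCID mice implanted subcutaneously with 5 × 10⁶ Z138 cells; dosing began at about 100 mm³, n = 10 per group; daily PO at 10, 30 or 60 mpk QD or 5 mpk BID in 0.5% methylcellulose; tumor volume (L × W²)/2 and body weight twice weekly; %TGI at day 13 from change in tumor volume versus vehicle.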

[5] = Unbound clearance in rat; assay type: ADME; conditions: in vivo
Z-138 [6] = assay: Antitumor activity against human Z138 cells implanted in CB17.SCID mouse assessed as tumor growth inhibition at 30 mg/kg, po bid measured at 13 days relative to control; assay type: functional; conditions: Z-138, po, 312 h, time 13 day, read-out: TGI
[7] = Unbound volume of distribution in rat; assay type: ADME; conditions: in vivo
Z-138 [8] = assay: Antiproliferative activity against human Z138 cells incubated for 10 days by cell titer-glo assay; assay type: functional, cell-based; conditions: Z-138, 240 h
[9] = Solubility of the compound in […] at pH 2 at 200 uM incubated for 24 hrs by UV-vis detection based HPLC analysis; assay type: physicochemical
How it was run: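 10 mM DMSO stock added to 10 mM potassium phosphate buffer at pH 2 or pH 7, or FaSSIF pH 6.5, to 200 μM total; 24 h equilibration, filtration, then reverse-phase HPLC with UV–vis detection.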

[10] = Unbound volume of distribution in dog; assay type: ADME, Canis lupus familiaris; conditions: in vivo
[11] = Solubility of the compound in FaSSIF at pH 7 at 200 uM incubated for 24 hrs by UV-vis detection based HPLC analysis; assay type: physicochemical
[12] = Unbound clearance in dog; assay type: ADME, Canis lupus familiaris; conditions: in vivo
[13] = Toxicity in CB17.SCID mouse implanted with human Z138 cells assessed as body weight change at 10 to 60 mg/kg, po bid measured up, to 14 days relative to control; assay type: organism-based; conditions: in vivo, 336 h, in the assay text read “po qd” for “po bid”, dose 10-60 mg/kg, time 14 day; how it was run: as §1
Z-138 [14] = assay: Antitumor activity against human Z138 cells implanted in CB17.SCID mouse assessed as tumor growth inhibition at […] measured at 13 days relative to control; assay type: functional; conditions: Z-138, po, 312 h, time 13 day, read-out: TGI
[15] = Oral bioavailability in dog; assay type: ADME, organism-based, Canis lupus familiaris; conditions: in vivo
[16] = MRT in dog; assay type: ADME, Canis lupus familiaris; conditions: in vivo
[17] = biological target: Protein arginine N-methyltransferase 5 (Homo sapiens, UniProt O14744); assay: Inhibition of PRMT5 (unknown origin) assessed as inhibition of symmetric dimethylation of arginine incubated for 3 days by fluorescence based cellular target engagement assay
How it was run: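 MCF-7 cells (4000/well, collagen-coated plates) in EMEM with 0.01 mg/mL insulin and 10% FBS; 10-point 1:3 titration from 10,000 nM; 3 days at 37 °C/5% CO2; fixed, permeabilized, anti-SDMA antibody, then Alexa488 anti-rabbit IgG plus Hoechst; nuclear fluorescence by high-content imaging versus DMSO; EC50 by four-parameter robust fit.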

[18] = Plasma clearance in rat; assay type: ADME

Sequence of Protein arginine N-methyltransferase 5 (O14744 whole entry): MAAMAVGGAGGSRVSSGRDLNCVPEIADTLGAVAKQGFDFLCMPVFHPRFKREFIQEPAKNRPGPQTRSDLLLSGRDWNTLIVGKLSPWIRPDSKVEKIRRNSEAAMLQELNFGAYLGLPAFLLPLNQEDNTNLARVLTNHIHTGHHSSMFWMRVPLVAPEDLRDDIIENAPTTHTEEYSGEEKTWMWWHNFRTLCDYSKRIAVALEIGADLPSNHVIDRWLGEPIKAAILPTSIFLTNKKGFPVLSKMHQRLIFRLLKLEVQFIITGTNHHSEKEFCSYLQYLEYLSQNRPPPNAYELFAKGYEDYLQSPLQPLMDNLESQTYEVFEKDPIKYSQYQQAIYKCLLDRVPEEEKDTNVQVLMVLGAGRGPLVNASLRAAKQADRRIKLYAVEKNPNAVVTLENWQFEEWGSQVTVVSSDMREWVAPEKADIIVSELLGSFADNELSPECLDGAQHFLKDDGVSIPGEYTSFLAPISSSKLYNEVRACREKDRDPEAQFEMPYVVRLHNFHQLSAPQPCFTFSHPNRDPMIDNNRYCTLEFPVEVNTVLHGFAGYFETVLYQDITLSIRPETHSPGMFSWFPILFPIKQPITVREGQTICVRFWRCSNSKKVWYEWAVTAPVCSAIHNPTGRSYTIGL
Sequence of CYP3A4 (P08684 whole entry): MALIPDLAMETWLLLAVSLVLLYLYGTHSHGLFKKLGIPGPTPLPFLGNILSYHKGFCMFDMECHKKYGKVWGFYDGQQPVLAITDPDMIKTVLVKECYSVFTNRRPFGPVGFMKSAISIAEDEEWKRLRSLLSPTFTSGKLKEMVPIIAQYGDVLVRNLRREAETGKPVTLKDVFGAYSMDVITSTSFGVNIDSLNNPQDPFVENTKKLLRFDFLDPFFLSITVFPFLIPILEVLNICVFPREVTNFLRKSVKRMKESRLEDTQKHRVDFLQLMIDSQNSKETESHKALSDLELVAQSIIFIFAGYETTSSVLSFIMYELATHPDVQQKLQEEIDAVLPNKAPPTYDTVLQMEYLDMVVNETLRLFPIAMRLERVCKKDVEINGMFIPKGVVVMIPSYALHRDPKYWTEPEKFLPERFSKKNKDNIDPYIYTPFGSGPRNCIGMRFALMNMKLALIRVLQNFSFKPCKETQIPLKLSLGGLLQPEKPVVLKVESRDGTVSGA

Cc1ncnc2c1ccn2[C@@H]1O[C@@H]2[C@@H](Oc3ccc4cc(Br)c(N)nc4c3)CC[C@]2(O)[C@H]1O
IC50 shift (CYP3A4): > 2.4 | inhibition in vivo at 60 mg/kg (Z-138 [1]): 71% | MRT [2]: 1.6 h | bioavailability [3]: 42% | inhibition in vivo at 5 mg/kg (Z-138 [4]): 33% | CL free [5]: 1444 mL/min/kg | inhibition in vivo at 30 mg/kg (Z-138 [6]): 76% | Vdu [7]: 139 L/kg | pEC50 (Z-138 [8]): 7.77 | solubility at 24 h, 200 µM [9]: 161 µM (≈ 82.5 µg/mL) | Vdu [10]: 93 L/kg | solubility at 24 h, 200 µM [11]: < 1 µM | CL free [12]: 329 mL/min/kg | Activity [13]: Non-Toxic | inhibition in vivo (Z-138 [14]): 45% | bioavailability [15]: 44% | MRT [16]: 4.6 h | pEC50 [17]: 8.33 | clearance [18]: 4 mL/min/kg

Cc1ncnc2c1ccn2[C@@H]1O[C@@H]2[C@H](Cc3ccc4cc(Br)c(N)nc4c3)CC[C@]2(O)[C@H]1O
MRT [2]: 1.1 h | bioavailability [3]: 46% | CL free [5]: 2163 mL/min/kg | Vdu [7]: 148 L/kg | pEC50 (Z-138 [8]): 8.85 | solubility at 24 h, 200 µM [9]: 186 µM (≈ 94.9 µg/mL) | solubility at 24 h, 200 µM [11]: 21 µM (≈ 10.7 µg/mL) | pEC50 [17]: > 9.30 | clearance [18]: 27 mL/min/kg

Cc1nc(N)c2ccn([C@@H]3O[C@@H]4[C@H](Cc5ccc6cc(Br)c(N)nc6c5)CC[C@]4(O)[C@H]3O)c2n1
MRT [2]: 1.5 h | bioavailability [3]: 11% | CL free [5]: 1337 mL/min/kg | Vdu [7]: 116 L/kg | pEC50 (Z-138 [8]): 8.19 | solubility at 24 h, 200 µM [9]: 151 µM (≈ 79.3 µg/mL) | solubility at 24 h, 200 µM [11]: 21 µM (≈ 11 µg/mL) | pEC50 [17]: 8.49 | clearance [18]: 31 mL/min/kg

Nc1nc2cc(C[C@@H]3CC[C@@]4(O)[C@@H]3C[C@@H](n3cc(F)c5c(N)ncnc53)[C@@H]4O)cc(F)c2cc1F
MRT [2]: 2.5 h | bioavailability [3]: 24% | CL free [5]: 368 mL/min/kg | Vdu [7]: 54 L/kg | pEC50 (Z-138 [8]): 8.24 | solubility at 24 h, 200 µM [9]: 190 µM (≈ 92.1 µg/mL) | Vdu [10]: 43 L/kg | solubility at 24 h, 200 µM [11]: 25 µM (≈ 12.1 µg/mL) | CL free [12]: 72 mL/min/kg | bioavailability [15]: 45% | MRT [16]: 9.9 h | pEC50 [17]: 9.08 | clearance [18]: 14 mL/min/kg

Nc1nc2cc(C[C@@H]3CC[C@@]4(O)[C@@H]3O[C@@H](n3ccc5c(N)ncnc53)[C@@H]4O)c(F)cc2cc1F
MRT [2]: 1.6 h | bioavailability [3]: 30% | CL free [5]: 844 mL/min/kg | Vdu [7]: 80 L/kg | pEC50 (Z-138 [8]): 7.70 | solubility at 24 h, 200 µM [9]: 156 µM (≈ 73.1 µg/mL) | solubility at 24 h, 200 µM [11]: 110 µM (≈ 51.5 µg/mL) | pEC50 [17]: 8.55 | clearance [18]: 40 mL/min/kg

Cc1ncnc2c1ccn2[C@@H]1C[C@@H]2[C@H](Cc3ccc4cc(Br)c(N)nc4c3)CC[C@]2(O)[C@H]1O
MRT [2]: 1.5 h | bioavailability [3]: 74% | CL free [5]: 835 mL/min/kg | Vdu [7]: 143 L/kg | pEC50 (Z-138 [8]): 8.80 | solubility at 24 h, 200 µM [9]: 199 µM (≈ 101 µg/mL) | solubility at 24 h, 200 µM [11]: 14 µM (≈ 7.12 µg/mL) | pEC50 [17]: 8.96 | clearance [18]: 13 mL/min/kg

Nc1nc2cc(C[C@@H]3CC[C@@]4(O)[C@@H]3O[C@@H](n3ccc5c(N)ncnc53)[C@@H]4O)cc(F)c2cc1F
MRT [2]: 2.1 h | bioavailability [3]: 29% | CL free [5]: 430 mL/min/kg | Vdu [7]: 54 L/kg | pEC50 (Z-138 [8]): 8.25 | solubility at 24 h, 200 µM [9]: 171 µM (≈ 80.1 µg/mL) | solubility at 24 h, 200 µM [11]: 83 µM (≈ 38.9 µg/mL) | pEC50 [17]: 8.77 | clearance [18]: 25 mL/min/kg

Nc1nc2cc(O[C@H]3CC[C@@]4(O)[C@@H]3O[C@@H](n3ccc5c(N)ncnc53)[C@@H]4O)ccc2cc1Cl
MRT [2]: 1.4 h | bioavailability [3]: 2% | CL free [5]: 412 mL/min/kg | Vdu [7]: 34 L/kg | pEC50 (Z-138 [8]): 8.12 | solubility at 24 h, 200 µM [9]: 158 µM (≈ 74.1 µg/mL) | solubility at 24 h, 200 µM [11]: < 1 µM | pEC50 [17]: 8.92 | clearance [18]: 22 mL/min/kg

Cc1ncnc2c1ccn2[C@@H]1O[C@@H]2[C@@H](Oc3ccc4cc(Cl)c(N)nc4c3)CC[C@]2(O)[C@H]1O
MRT [2]: 1.4 h | bioavailability [3]: 71% | CL free [5]: 710 mL/min/kg | Vdu [7]: 59 L/kg | pEC50 (Z-138 [8]): 7.62 | solubility at 24 h, 200 µM [9]: 160 µM (≈ 74.9 µg/mL) | solubility at 24 h, 200 µM [11]: 2 µM (≈ 0.936 µg/mL) | pEC50 [17]: 8.40 | clearance [18]: 8 mL/min/kg

Cc1ncnc2c1ccn2[C@@H]1O[C@@H]2[C@H](Cc3ccc4cc(Cl)c(N)nc4c3)CC[C@]2(O)[C@H]1O
MRT [2]: 1.1 h | bioavailability [3]: 41% | CL free [5]: 667 mL/min/kg | Vdu [7]: 43 L/kg | pEC50 (Z-138 [8]): 8.16 | solubility at 24 h, 200 µM [9]: 148 µM (≈ 69 µg/mL) | solubility at 24 h, 200 µM [11]: 29 µM (≈ 13.5 µg/mL) | pEC50 [17]: 8.60 | clearance [18]: 24 mL/min/kg

Nc1nc2cc(C[C@@H]3CC[C@@]4(O)[C@@H]3O[C@@H](n3ccc5c(N)ncnc53)[C@@H]4O)ccc2cc1Br
MRT [2]: 1.5 h | bioavailability [3]: 10% | CL free [5]: 940 mL/min/kg | Vdu [7]: 82 L/kg | pEC50 (Z-138 [8]): 8.77 | solubility at 24 h, 200 µM [9]: 162 µM (≈ 82.8 µg/mL) | solubility at 24 h, 200 µM [11]: 35 µM (≈ 17.9 µg/mL) | pEC50 [17]: 8.89 | clearance [18]: 25 mL/min/kg
